Screening data (PubChem BioAssay)
Shown are actives, neighbours in structure and some others; about 8.7% of the full set was active somewhere.
tolC growth inh: blocks growth of E. coli BW25113 tolC mutant; actives 2.2% (n = 65,000); growth inhibition, % at 10 µM (by protocol); OD615;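 active = growth inhibition at or above a cutoff equal to the mean over every tested compound plus 3 SD, cut at about 60% in these data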;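 also: growth measured after 20 h incubation at 37 °C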
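Test system: E. coli BW25113 ΔtolC::kan bacteria | Medium: Kanamycin-containing LB broth (50 µg/mL) | Dosing: One dose of 10 µM final | Times: 20 h incubation with compound, 37 °C | Detection: Optical density read at 615 nm | Read-out basis: Percent growth inhibition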
PostGolgi yeast: growth inhibition of a yeast mutant, post-Golgi transport screen. actives 0.9% (n = 98,000). post-Golgi transport phenotypic cell assay. inhibition, % at 10 µM. AID 739;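 also: yeast cells grown in 1536-well plates; yeast grown about 18 h at 30C before absorbance read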
Ecoli WT expand: blocks growth of wild type E. coli BW25113. growth inhibition, % at 100 µM. actives 0.15% (n = 98,000). OD600 absorbance;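 active = growth inhibition above about 50% at one test dose, limit read from the data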;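 also: growth measured after 20 h incubation at 37 °C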
Cav32 inh: human Cav3.2 channel inhibition, primary screen; O95180; Cav3.2-expressing cells, Fluo-4 calcium fluorescence FDSS; hits give low values; B-score at 10 µM; actives 4% (n = 100,000);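 active = single-dose well whose peak fluorescence ratio is a statistical outlier from its plate by either plate-standardised score or position-corrected B-score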
Pyk2 oligo antag: blocks oligomerization of human Pyk2 in cells; Q14289; Q293 cells, Pyk2 FERM NanoBiT luminescence; hits give low values; z-score (the deposit names both 25 µM and 10 µM); actives 0.83% (n = 99,000); AID 1347419;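 active = Z-score of -3 or lower, scaled per plate to the spread of control and sample wells; inactive = z-score above -3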;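 also: negative z-score means lost luminescence so less FERM oligomerization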
Target sequence (Q14289 whole entry, looked up): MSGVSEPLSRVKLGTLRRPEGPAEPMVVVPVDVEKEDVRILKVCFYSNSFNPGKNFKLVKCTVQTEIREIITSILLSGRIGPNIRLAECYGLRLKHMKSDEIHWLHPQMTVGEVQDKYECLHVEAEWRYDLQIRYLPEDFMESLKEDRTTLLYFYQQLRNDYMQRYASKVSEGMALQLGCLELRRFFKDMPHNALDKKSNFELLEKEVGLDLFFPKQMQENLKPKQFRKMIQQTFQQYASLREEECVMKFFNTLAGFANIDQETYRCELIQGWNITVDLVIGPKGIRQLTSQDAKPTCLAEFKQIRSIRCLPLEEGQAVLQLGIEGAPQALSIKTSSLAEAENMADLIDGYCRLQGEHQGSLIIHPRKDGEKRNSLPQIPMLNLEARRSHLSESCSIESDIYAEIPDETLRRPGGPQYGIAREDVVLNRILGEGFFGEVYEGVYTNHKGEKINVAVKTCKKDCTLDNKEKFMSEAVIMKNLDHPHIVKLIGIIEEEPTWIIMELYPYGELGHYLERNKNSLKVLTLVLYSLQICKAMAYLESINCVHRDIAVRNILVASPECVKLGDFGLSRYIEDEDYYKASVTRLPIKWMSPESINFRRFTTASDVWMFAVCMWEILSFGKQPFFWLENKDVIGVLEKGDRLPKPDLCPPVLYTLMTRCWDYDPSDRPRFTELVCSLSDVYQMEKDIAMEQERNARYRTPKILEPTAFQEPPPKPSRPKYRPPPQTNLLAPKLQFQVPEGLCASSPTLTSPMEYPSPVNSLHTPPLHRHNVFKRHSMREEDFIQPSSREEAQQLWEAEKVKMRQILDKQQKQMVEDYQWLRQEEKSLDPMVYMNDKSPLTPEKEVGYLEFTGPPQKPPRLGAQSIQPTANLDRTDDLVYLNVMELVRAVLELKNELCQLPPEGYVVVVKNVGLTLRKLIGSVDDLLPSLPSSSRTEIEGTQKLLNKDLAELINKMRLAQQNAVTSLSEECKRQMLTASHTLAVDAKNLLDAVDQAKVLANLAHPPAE
PostGolgi ctrl: inhibits growth of the yeast control strain. efflux-deficient yeast background strain, growth absorbance A615, 16 h. inhibition, % at 10 µM. actives 5% (n = 98,000). AID 738
Numbers without * were called inactive; · = no result given. Rule as the data show it, unless noted: active = inhibition above about 30%; inactive = the rest.

SMILES	tolC growth inh	PostGolgi yeast	Ecoli WT expand	Cav32 inh	Pyk2 oligo antag	PostGolgi ctrl
C/C(=N\N=C(/N)SC1CC(=O)N(c2ccc(Cl)c(Cl)c2)C1=O)c1cccs1 (stereo not drawn)	·	101.8*	-6.0	0.184	-0.56	57.1*
COc1ccc(C)cc1NC(=O)CN1CCN(S(=O)(=O)c2ccc(F)cc2)CC1	0.3	1.6	-2.0	2.29	0.22	31.4*
Cc1ccc(-c2cc(C(=O)NCc3ccco3)no2)cc1	-12.2	-21.2	-7.0	-0.0493	-0.33	11.4
CCCC(=O)Nc1cc(Cl)ccc1N1CCN(C(=O)CC)CC1	-12.9	8.7	0.0	0.39	-0.44	2.9
Cc1oc2ccc(O)c(CN3CCOCC3)c2c1C(=O)c1ccc(Cl)cc1	21.4	-5.5	-9.0	-4.36*	-1.58	23.8
CCOC(=O)C1=C(c2ccccc2)NC(=S)NC1c1cc([N+](=O)[O-])ccc1OC (stereo not drawn)	·	12.2	-4.0	-0.496	-4.02*	12.1
COc1ccc(C2CN=NC23CCCc2ccccc2C3=O)cc1 (stereo not drawn)	·	2.1	6.0	-4.18*	0.31	21.4
COc1cc(S(=O)(=O)NCc2ccccc2)ccc1F	10.8	2.0	9.0	0.403	0.55	13.0
O=C(CCn1nnc2ccccc21)N1CCC(O)(c2cccc(F)c2)CC1	-0.7	-6.6	-2.0	0.485	1.39	-2.5
CCOC(=O)c1sc(N/N=C/c2cccc(C)c2)nc1C	·	2.4	-13.0	0.0871	-2.43	38.5*
Cc1nc(CS(=O)(=O)c2ccccc2)cc(Sc2ccccc2Cl)n1	·	23.7	4.0	·	1.49	1.6
O=C(Nc1nnc(-c2ccc(Cl)cc2)o1)C1CCCCC1	27.2	·	·	1.03	·	·
O=C(OCc1ccc(Cl)cc1)c1ccccc1C(=O)c1ccccc1	·	-0.2	0.0	·	-2.21	26.1
Cc1csc(SCc2ccc(C(=O)O)cc2)n1	·	-13.2	-1.0	1.66	0.57	3.0
Cc1ccnc(NC(=O)CCC2COc3ccccc3O2)c1 (stereo not drawn)	16.5	-8.8	3.0	·	0.07	6.5
Cc1cccc(-n2ncc3c(NCCCN4CCCC4=O)ncnc32)c1	·	-11.3	5.0	0.019	-1.35	4.8
O=C(Nc1ccc(N2CCOCC2)c(Cl)c1)c1ccccc1F	·	5.8	4.0	-0.556	-0.21	-0.6
CC(=O)C(N=Nc1ccccc1)(Sc1nnc(-c2ccccc2)n1-c1ccccc1)C(C)=O	·	-7.5	-20.0	-4.35*	-3.06*	46.6*
C=CCOC(=O)C1=C(C)NC(C)=C(C(=O)OCC=C)C1/C=C/c1ccccc1	·	-4.2	-28.0	-2.27	-2.94	28.0
CC(C)c1ccc(NC(=O)COc2nnc(-c3cccs3)c(-c3cccs3)n2)cc1	·	-5.5	-8.0	-5.08*	-1.47	8.9
C=C(C)c1cccc(C(C)(C)NC(=O)Nc2ncccn2)c1	-12.2	3.4	8.0	-0.871	0.18	56.9*
CC(=Nc1cccc(C)c1)c1sc2ccccc2c1O	·	4.4	1.0	-0.713	0.15	6.5
CC(C)Oc1ccc(Cl)cc1Nc1nc(NCCO)nc(N2CCCC2)n1	·	·	·	1.02	·	·
COc1ccc2c(c1)c(CC(=O)OCC(=O)O)c(C)n2C(=O)c1ccc(Cl)cc1	11.3	·	·	-0.44	·	·
CCOc1nc(CC)nc(NC(=O)NS(=O)(=O)c2ccccc2Cl)n1	-12.5	-3.0	-1.0	0.412	0.09	7.5
SMILES	tolC growth inh	PostGolgi yeast	Ecoli WT expand	Cav32 inh	Pyk2 oligo antag	PostGolgi ctrl
CCCNC(=O)c1ccccc1NC(=O)c1ccc(CSc2ccccc2)cc1	·	12.2	-3.0	-2.16	-1.15	80.4*
O=S(=O)(NCCc1ccccc1)c1ccc(Cl)nc1	·	·	·	·	2.03	·
O=C(NCCSCc1ccco1)Nc1cccc(Cl)c1	38.5	-10.1	25.0	-4.46*	-0.59	13.1
O=C(Nc1ccc(Cl)cc1)N1CCSCC1	-10.0	-1.9	-1.0	·	0.87	43.8*
CCOC(=O)c1ccc(NC(=O)C(CC)(CC)C(=O)OCC)cc1	15.9	-7.4	6.0	-0.952	-0.94	19.9
O=C(O)c1sccc1SCc1ccc(Cl)c(Cl)c1	·	-7.6	5.0	-4.2	1.74	-6.8
Cn1cccc1/C=N/n1c(-c2ccc(C(C)(C)C)cc2)n[nH]c1=S	·	18.5	4.0	-0.24	-1.24	36.8*
CC1CCN(C(=S)c2cn(Cc3ccccc3F)c3ccccc23)CC1	·	2.0	-12.0	-6.55*	-1.52	15.9
CCCC1C(C(=O)OCC)=C(C)NC(C)=C1C(=O)OCC	-4.6	8.3	-7.0	·	-3.07*	16.5
COc1ccc(-c2cc(C(F)(F)F)nc(SCCC(=O)NCc3ccccc3)n2)cc1	·	9.3	-3.0	-5.72*	0.17	4.9
CC(C)(C)C(=O)Nc1nc(C2CCCN2S(=O)(=O)c2ccc(Cl)cc2)cs1 (stereo not drawn)	·	-5.3	6.0	-3.99*	-0.66	3.7
CC(=Nc1ccc(O)cc1)c1sc2ccccc2c1O	100.0*	0.5	-2.0	-1.09	-1.05	-1.6
COc1ccc(S(=O)(=O)Nc2cc3c(C(C)=O)c(C)oc3c3ccccc23)cc1	·	4.0	6.0	-3.1	0.37	65.3*
CCOC(=O)C1=C(c2ccccc2)N(C)C(=O)NC1c1ccc(O)c(OC)c1 (stereo not drawn)	-17.9	18.3	4.0	0.33	-0.9	30.7*
Cn1c(=O)c2cc(NC(=O)c3ccccc3Cl)c(=O)oc2n(C)c1=O	-8.3	0.9	-3.0	-0.0198	0.51	-1.6
C=CCNC(=O)c1onc(CSc2ccc(F)cc2)c1C(=O)O	·	0.3	-11.0	0.491	·	-1.8
COc1ccc(NS(=O)(=O)c2ccc(NS(=O)(=O)c3ccc(SC)cc3)cc2)c(OC)c1	·	-1.3	-2.0	-4.91*	-0.87	-3.7
Cc1ccc(C(C)C)c(OCC(=O)N2CCOCC2)c1	9.2	3.9	-4.0	-0.105	-0.16	27.2
COc1ccc(Nc2nc(N)nc(CSc3n[nH]c(-c4ccccc4)n3)n2)cc1	13.4	-2.2	4.0	-2.21	-1.32	30.4*
O=C(Nc1ccccc1N1CCCCC1)c1cccs1	99.7*	2.3	-6.0	-2.47	-0.96	51.0*
Cc1ccc(CNC(=O)Cn2c(=O)oc3ccccc32)o1	1.2	0.7	2.0	0.155	0.17	39.9*
CO[C@@]1(NC(=O)CSCC#N)C(=O)N2C(C(=O)O)=C(CSc3nnnn3C)CS[C@@H]21	7.8	·	·	0.0547	·	·
CC(C(=O)Nc1ccc2c(c1)OCCO2)N1CCN(C(=O)c2ccco2)CC1 (stereo not drawn)	·	2.5	1.0	·	0.28	2.2
O=C(Oc1c(Cl)cc(Cl)c2cccnc12)N1CCCCC1	19.0	-0.5	3.0	-0.345	-0.07	42.8*
COc1ccc(-c2nc(-c3ccccc3)c(-c3cc([N+](=O)[O-])ccc3C)[nH]2)cc1O	·	20.0	-7.0	0.231	-1.77	31.4*
O=C(N/N=C/c1ccc(Sc2ccccn2)o1)c1cc2ccccc2cc1O	·	-4.6	-16.0	-4.99*	-0.15	-0.5
